Measurements: ChEMBL document CHEMBL2046322, “Discovery of 1,3-Diaminobenzenes as Selective Inhibitors of Platelet Activation at the PAR1 Receptor” (ACS Med Chem Lett, 2012)
In brackets after ≈: the same amount, converted by molar mass.

Columns and labels:
Plasma [1] = experiment: Metabolic stability in mouse plasma assessed as compound remaining at 5 uM after 5 hrs; format: ADME, cell-free
In short: (§1)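 Compound incubated in human or mouse plasma; stability reported as percent remaining after 5 h.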

[2] = biological target: T1, Proteinase-activated receptor 1 (Homo sapiens, UniProt P25116); experiment: Inhibition of SFLLRN-NH2-stimulated PAR1-mediated platelet activation in […] assessed as surface expression of P-selectin after 20 mins by flow cytometry; design: species or system Plasma
T1 sequence (P25116 whole entry): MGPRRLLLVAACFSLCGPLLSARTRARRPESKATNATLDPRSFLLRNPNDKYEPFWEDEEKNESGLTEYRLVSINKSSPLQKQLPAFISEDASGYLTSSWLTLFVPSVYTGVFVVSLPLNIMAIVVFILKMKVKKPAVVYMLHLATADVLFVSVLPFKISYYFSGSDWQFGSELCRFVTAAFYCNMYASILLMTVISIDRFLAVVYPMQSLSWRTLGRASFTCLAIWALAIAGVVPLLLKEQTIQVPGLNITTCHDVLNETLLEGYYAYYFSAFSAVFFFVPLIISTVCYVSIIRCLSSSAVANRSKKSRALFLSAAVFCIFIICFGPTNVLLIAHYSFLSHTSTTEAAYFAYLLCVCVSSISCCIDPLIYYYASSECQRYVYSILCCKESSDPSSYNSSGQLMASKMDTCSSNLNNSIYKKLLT

Plasma [3] = experiment: Plasma protein binding in mouse; format: ADME, cell-free
Plasma [4] = experiment: Plasma protein binding in human; format: ADME, cell-free
[5] = biological target: T2, Proteinase-activated receptor 1 (Homo sapiens) (UniProt P25116); experiment: Inhibition of SFLLRN-NH2-stimulated PAR1-mediated platelet activation in […] assessed as surface expression of P-selectin at 10 uM after 20 mins by flow cytometry; format: cell-based
T2 sequence (whole entry): T1 sequence (P25116 whole entry)

Plasma [6] = experiment: Metabolic stability in human plasma assessed as compound remaining at 5 uM after 5 hrs; format: ADME, cell-free; in short: as §1
[7] = biological target: T2, Proteinase-activated receptor 1 (Homo sapiens); experiment: Inhibition of SFLLRN-NH2-stimulated PAR1-mediated platelet activation in platelet-rich human plasma assessed as surface expression of P-selectin at 3 uM after 20 mins by flow cytometry; details: Platelets, in the assay text read “gel-filtered human platelets” for “platelet-rich human plasma”
In short: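 Gel-filtered human platelets (0.5–1 × 10⁸/mL) exposed to antagonist at 3 μM, then challenged with 5 μM SFLLRN for 10 min. Platelets stained with PE-conjugated AC1.2 anti-P-selectin antibody for 20 min at 37 °C, diluted in PBS and measured immediately by flow cytometry.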

[8] = Solubility of the compound in phosphate buffered saline; format: physicochemical; details: buffer

| Structure (SMILES) | IC50 [2] | inhibition [5] | also measured |
| --- | --- | --- | --- |
| CCOC(=O)Nc1cccc(NC(=O)c2ccccc2Br)c1 | 2640 nM | 98% | Stability (Plasma [1]): 56%; PPB (Plasma [3]): 87%; PPB (Plasma [4]): 95%; Stability (Plasma [6]): 85% |
| CCCC(=O)Nc1cccc(NC(=O)c2ccccc2C(=O)N(C)C)c1 | – | 48% | – |
| CCCC(=O)Nc1cccc(NC(=O)c2cnc3ccccc3c2)c1 | – | 10% | – |
| CCCC(=O)Nc1cccc(NC(=O)c2ccc(F)cc2Br)c1 | 390 nM | > 99% | – |
| CCCNC(=O)c1cccc(NC(=O)c2ccccc2Cl)c1 | 1800 nM | 99% | – |
| CCCC(=O)Nc1cccc(NC(=O)c2cc(Cl)ccc2Br)c1 | 380 nM | 68% | – |
| CCCC(=O)Nc1cccc(C(=O)Nc2ccccc2Cl)c1 | – | 67% | – |
| CCCNC(=O)c1coc(NC(=O)c2ccccc2Br)n1 | – | < 1% | – |
| CCCC(=O)Nc1ccc(Cl)c(NC(=O)c2ccccc2Br)c1 | – | 35% | – |
| CCCC(=O)Nc1cccc(NC(=O)c2ccccc2OC)c1 | – | 50% | – |
| CCCC(=O)Nc1cccc(NC(=O)c2cccc(Cl)c2)c1 | – | – | inhibition [7]: 80% |
| CCCC(=O)Nc1cccc(NC(=O)c2cccnc2)c1 | – | < 1% | – |
| O=C(Nc1cccc(NC(=O)C2CCCC2)c1)c1ccccc1Br | 520 nM | 91% | Stability (Plasma [1]): 26% |
| CCCC(=O)Nc1cccc(NC(=O)c2ccc(S(C)(=O)=O)cc2)c1 | – | 10% | – |
| CCC(C)(C)C(=O)Nc1cccc(NC(=O)c2ccccc2Br)c1 | – | 21% | Stability (Plasma [1]): > 99%; PPB (Plasma [4]): 95%; Stability (Plasma [6]): > 99% |
| CCCC(=O)Nc1cccc(N(C)C(=O)c2ccccc2Br)c1 | – | < 1% | Stability (Plasma [1]): < 1%; PPB (Plasma [4]): 89%; Stability (Plasma [6]): 19% |
| CCCC(=O)Nc1cccc(NC(=O)c2ccccc2C)c1 | 770 nM | 98% | – |
| CCCC(=O)Nc1cccc(NC(=O)c2ccccc2C(F)(F)F)c1 | 1290 nM | 99% | – |
| O=C(Nc1cccc(NC(=O)c2ccccc2Br)c1)c1ccccc1 | – | 67% | – |
| CCCC(=O)Nc1cccc(NC(=O)c2ccccc2CC)c1 | 520 nM | > 99% | – |
| CCCC(=O)Nc1cccc(NC(=O)c2ccccc2F)c1 | 970 nM | 99% | – |
| CCCC(=O)Nc1cccc(NC(=O)c2ccc(C)cc2)c1 | – | 25% | – |
| CCCC(=O)Nc1cccc(NC(=O)c2cc(C)ccc2Br)c1 | 480 nM | > 99% | – |

| Structure (SMILES) | IC50 [2] | inhibition [5] | also measured |
| --- | --- | --- | --- |
| CC(C)C(=O)Nc1cccc(NC(=O)c2ccccc2Br)c1 | 1410 nM | 88% | Stability (Plasma [1]): 83% |
| CCCC(=O)Nc1cccc(NC(=O)c2ccc(C(F)(F)F)cc2)c1 | – | 30% | – |
| Cc1ccccc1C(=O)Nc1cccc(NC(=O)CC(C)C)c1 | 1120 nM | > 99% | Stability (Plasma [1]): 69%; PPB (Plasma [3]): 83%; PPB (Plasma [4]): 96%; Stability (Plasma [6]): > 99% |
| CCCC(=O)Nc1cccc(NC(=O)c2cccc(NC(C)=O)c2)c1 | – | 55% | – |
| O=C(Nc1cccc(N2CCCS2(=O)=O)c1)c1ccccc1Br | – | 8% | Stability (Plasma [1]): 98%; PPB (Plasma [3]): 76%; Stability (Plasma [6]): > 99% |
| CCCC(=O)Nc1cccc(NC(=O)c2cccc([N+](=O)[O-])c2)c1 | – | 55% | – |
| CCCCC(=O)Nc1cccc(NC(=O)c2ccccc2Br)c1 | – | < 1% | – |
| CC(=O)Nc1cccc(NC(=O)c2ccccc2Cl)c1 | – | 35% | – |
| CCCC(=O)Nc1ccc(NC(=O)c2ccccc2Br)cc1 | – | 1% | – |
| CCCC(=O)Nc1cccc(NC(=O)c2cc(F)ccc2Br)c1 | 600 nM | > 99% | – |
| CCCC(=O)Nc1cccc(NC(=O)c2c(Cl)cccc2Br)c1 | 2280 nM | > 99% | – |
| CCCC(=O)Nc1ccnc(NC(=O)c2ccccc2Br)c1 | – | < 1% | – |
| CN(C(=O)c1ccccc1Br)c1cccc(NC(=O)C2CCCC2)c1 | – | < 1% | Stability (Plasma [1]): 40%; PPB (Plasma [3]): 90%; PPB (Plasma [4]): 95%; Stability (Plasma [6]): 64% |
| CCC(=O)Nc1cccc(NC(=O)c2ccccc2Br)c1 | 1680 nM | – | inhibition [7]: 95% |
| CCCC(=O)Nc1cccc(NC(=O)c2cccc(-c3ccccc3)c2)c1 | 2200 nM | 98% | – |
| O=C(Nc1ccnc(NC(=O)c2ccccc2Br)c1)c1ccccc1 | – | 11% | – |
| CCCC(=O)Nc1cccc(NC(=O)c2ccccc2OC(F)(F)F)c1 | 710 nM | > 99% | – |
| CCCC(=O)Nc1cccc(NC(=O)c2ccccc2-c2ccccc2)c1 | – | < 1% | – |
| CCCC(=O)Nc1cccc(NC(=O)c2cccc(C#N)c2)c1 | – | 70% | – |
| CCCCS(=O)(=O)Nc1cccc(NC(=O)c2ccccc2Br)c1 | – | 31% | Stability (Plasma [1]): > 99%; Stability (Plasma [6]): 97% |
| CC(=O)N1CCCc2ccc(NC(=O)c3ccccc3Br)cc21 | – | 10% | Stability (Plasma [1]): 71%; PPB (Plasma [3]): 89%; Stability (Plasma [6]): 92% |
| CCCC(=O)Nc1cccc(NC(=O)c2ccccc2Cl)c1 | 1100 nM | > 99% | – |
| CCCC(=O)Nc1cccc(NC(=O)c2cccc(Oc3ccccc3)c2)c1 | – | – | inhibition [7]: 65% |

| Structure (SMILES) | IC50 [2] | inhibition [5] | also measured |
| --- | --- | --- | --- |
| CCCC(=O)Nc1cccc(NC(=O)c2ccccc2)c1 | – | 64% | – |
| CCCC(=O)N(C)c1cccc(NC(=O)c2ccccc2Br)c1 | – | 8% | Stability (Plasma [1]): 85%; PPB (Plasma [3]): 85%; PPB (Plasma [4]): 98%; Stability (Plasma [6]): 90% |
| CCC(=O)Nc1cccc(NC(=O)c2ccccc2C)c1C | – | 5% | – |
| CCCC(=O)Nc1cccc(NC(=O)c2cccc(Cl)c2Cl)c1 | 3120 nM | 99% | – |
| CCCC(=O)Nc1cccc(NC(=O)c2ccccc2S(C)(=O)=O)c1 | – | 21% | – |
| O=C(Nc1cc(NC(=O)C2CCCC2)ccn1)c1ccccc1Br | – | < 1% | – |
| CCS(=O)(=O)N1CCCc2ccc(NC(=O)c3ccccc3Br)cc21 | – | 26% | Stability (Plasma [1]): 97%; PPB (Plasma [3]): 96%; PPB (Plasma [4]): 98%; Stability (Plasma [6]): > 99% |
| CCS(=O)(=O)Nc1cccc(NC(=O)c2ccccc2Br)c1 | – | 27% | Stability (Plasma [1]): > 99%; PPB (Plasma [3]): 69%; PPB (Plasma [4]): 93%; Stability (Plasma [6]): 99% |
| CCCC(=O)Nc1ccc2nc(-c3ccccc3Br)[nH]c2c1 | – | 39% | – |
| Cc1ccccc1C(=O)Nc1cccc(NC(=O)Cc2ccc(Cl)cc2)c1 | – | 40% | – |
| CCCC(=O)Nc1cccc(NCc2ccccc2Br)c1 | – | 60% | Stability (Plasma [1]): 1%; Stability (Plasma [6]): 73% |
| CCCC(=O)Nc1cccc(NC(=O)c2cccc(C)c2)c1 | – | 88% | – |
| CCCC(=O)Nc1cccc(NC(=O)c2ccco2)c1 | – | 30% | – |
| CCCC(=O)Nc1cccc(NC(=O)c2ccc(OC)cc2)c1 | – | 15% | – |
| CC(C)CNC(=O)c1coc(NC(=O)c2ccccc2Br)n1 | – | < 1% | – |
| CCCC(=O)Nc1cccc(NC(=O)c2ccc(Cl)cc2)c1 | – | 80% | – |
| CCCCNc1cccc(NC(=O)c2ccccc2Br)c1 | 340 nM | > 99% | Stability (Plasma [1]): 97%; PPB (Plasma [3]): 96%; PPB (Plasma [4]): 97%; Stability (Plasma [6]): 99% |
| CC(C)CC(=O)Nc1cccc(NC(=O)c2ccccc2Br)c1 | 290 nM | > 99% | Stability (Plasma [1]): 65%; solubility [8]: 20 µM (≈ 7.51 µg/mL); PPB (Plasma [3]): 87%; PPB (Plasma [4]): 93%; Stability (Plasma [6]): 90% |
| CCCC(=O)Nc1cccc(NC(=O)c2ccc(F)cc2)c1 | – | 85% | – |
| CCCC(=O)Nc1cccc(NC(=O)c2c(C)cccc2C)c1 | 3000 nM | 98% | – |
| CCCC(=O)Nc1cccc(NC(=O)c2cccc(S(C)(=O)=O)c2)c1 | – | 25% | – |
| O=C(Nc1cccc(N2CCCCC2=O)c1)c1ccccc1Br | – | 9% | Stability (Plasma [1]): 82%; PPB (Plasma [3]): 72%; PPB (Plasma [4]): 82%; Stability (Plasma [6]): 94% |
